# Most compounds without a hit are left out; they make up all but 5.2% or so of the library.
# HCV core dimer = HCV core protein dimerization inhibition. TR-FRET GST/Flag-core106 dimerization, 1536-well. inhibition, % at 5 µM. 300,000 compounds, 0.33% hits. AID 1899;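 active means inhibition above the mean of all tested compounds plus 3 SD, set per screening campaign, cut at about 45% in these data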
#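 Assay system: tagged HCV core106 pair (GST and Flag); medium: KF-containing HEPES buffer, pH 7.45, DTT, CHAPS, BSA; also added: Eu donor and XL665 acceptor anti-tag antibodies; dosing: 5 µM single dose; timing: compound-protein-antibody incubation 4 h at 22.5 °C; signal: TR-FRET 671 and 617 nm emission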
# ALR H2O2 inh = blocks human ALR sulfhydryl oxidase activity. purified ALR, DTT oxidation, H2O2 HRP-luminol luminescence. inhibition, % (test concentration not listed). 290,000 compounds, 3.8% hits;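 active means mean replicate inhibition above about 79%, with every replicate also reaching it, limit read from the data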
# Target sequence (P55789 whole entry, looked up): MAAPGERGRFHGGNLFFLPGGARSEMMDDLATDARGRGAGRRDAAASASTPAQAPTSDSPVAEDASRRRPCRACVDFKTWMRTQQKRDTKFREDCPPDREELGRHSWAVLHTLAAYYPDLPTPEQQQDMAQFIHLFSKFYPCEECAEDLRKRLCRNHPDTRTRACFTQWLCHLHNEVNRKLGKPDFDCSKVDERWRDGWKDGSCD
# ZTA counter = blocks Epstein-Barr virus ZTA, an EBNA-1 counter-screen. 320,000 compounds, 0.15% hits. P03206. ZTA-DNA binding, fluorescence polarization. AID 2234. inhibition, % at 11 µM; in the data active means inhibition above about 33%
# Target sequence (P03206 whole entry, looked up): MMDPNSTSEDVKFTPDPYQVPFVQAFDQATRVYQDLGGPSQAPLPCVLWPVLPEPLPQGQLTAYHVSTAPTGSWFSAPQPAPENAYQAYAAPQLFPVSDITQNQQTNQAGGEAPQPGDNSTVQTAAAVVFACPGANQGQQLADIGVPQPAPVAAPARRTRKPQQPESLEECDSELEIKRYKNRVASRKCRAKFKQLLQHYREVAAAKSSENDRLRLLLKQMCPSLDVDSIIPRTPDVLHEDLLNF
# EBNA-1 inhibitor = blocks EBNA-1 binding to DNA; EBNA-1 DNA binding, fluorescence polarization; inhibition, % at 14.8 µM; 300,000 compounds, 0.34% hits; AID 1950; in the data active means inhibition above about 28%
# HCV NS3 hel inh = blocks Hepatitis C virus NS3 helicase unwinding; NS3 helicase DNA unwinding, Cy5 molecular beacon fluorescence; inhibition, % at 10.9 µM; 290,000 compounds, 0.56% hits;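 active means inhibition above the mean of all tested compounds plus 3 SD, set per campaign, cut at about 35% in these data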
#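 System: HCV NS3 helicase fragment; control set: DMSO and thioflavine S; technique: Cy5 fluorescence at 0 and 60 min, beacon hairpin quenching; reagent: beacon DNA duplex substrate plus ATP; replicates: singlicate; schedule: 1 h reaction at 25 °C, ATP-initiated; medium: MOPS buffer pH 6.5 with MgCl2, DTT, Tween20, BSA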
# PfM18AAP inh = blocks P. falciparum M18 aspartyl aminopeptidase. recombinant PfM18AAP, H-Glu-NHMec fluorogenic cleavage. inhibition, % at 7.35 µM. AID 1822. 290,000 compounds, 1.2% hits;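 active means inhibition above the campaign mean inhibition over all tested compounds plus 3 SD, cut at about 28% in these data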
# A number is an active result; i = inactive; nt = not tested or not shown.
SMILES,HCV core dimer,ALR H2O2 inh,ZTA counter,EBNA-1 inhibitor,HCV NS3 hel inh,PfM18AAP inh
CC(NC(=O)C(=O)N1CCCCC1)C(c1cccs1)N1CCN(c2ccccc2)CC1 (stereo not drawn),i,99,i,i,i,i
Cc1nc2scc(C)n2c(=O)c1S(=O)(=O)N1CCN(c2cccc(C(F)(F)F)c2)CC1,i,nt,i,i,i,i
Nc1ncnc2c1ncn2C1CCCC1,i,i,i,i,nt,nt
COCCCNC(=O)CS(=O)Cc1nc(-c2cccc(OC)c2)oc1C (stereo not drawn),i,99,i,i,i,i
CCc1ccc(/C=C/C(=O)c2cc(Br)ccc(=O)c2O)cc1,i,i,i,i,i,60
COC(=O)c1ccccc1NC(=O)CN1CCN(Cc2ccccc2)CC1,i,i,i,i,i,i
CC(C)(C)OC(=O)N[C@@H](Cc1ccccc1)c1nnc(SCC(N)=O)o1,i,nt,i,i,i,i
N#CCCN(C(=O)COC(=O)CNS(=O)(=O)c1ccc2ccccc2c1)c1ccccc1,nt,i,i,nt,nt,nt
CCOC(=O)C1=C(C)NC2=C(C(=O)CC(C)(C)C2)C1c1ccc(O)c(OCC)c1 (stereo not drawn),i,i,i,i,i,i
CCOc1cc(C(=O)OCC(=O)Nc2cccc(S(=O)(=O)NC3=NCCCCC3)c2)cc(OCC)c1OCC,nt,i,nt,nt,nt,nt
Cc1ccc(N(CC(=O)NCC2CCCO2)C(=O)Cn2nnc(-c3cccs3)n2)cc1 (stereo not drawn),i,i,i,i,i,i
Cc1ccc(C(C)C)c(OCC(=O)c2c(O)c3ccccc3oc2=O)c1,i,93.8,i,i,i,i
COc1ccc(CNC(=O)C2CCC(=O)N(CCCN3CCCC3=O)C2)c(OC)c1 (stereo not drawn),i,i,i,i,i,i
CCCc1cc2nnc(SCC(=O)N(C)C3CCCCC3)n2c(N)n1,i,i,i,i,i,i
CC(=O)N1CCN=C1SCc1cccc(C)c1,i,96.1,i,i,i,i
CC1(c2ccc3c(c2)OCCO3)NC(=O)N(CC(=O)Nc2ccccc2SCC#N)C1=O (stereo not drawn),nt,i,i,nt,nt,nt
COc1ccc(/C=N\NC(=O)C2COc3ccccc3O2)cc1O (stereo not drawn),i,99,i,i,i,i
NC(=O)CSc1nnc(Cc2csc(Nc3ccccc3)n2)n1Cc1ccccc1,i,79,i,i,i,i
CCN(C(=O)CCc1nnc2ccc(NCc3ccco3)nn12)c1ccccc1,i,i,i,i,i,29
COc1ccc(CNC(=O)CN2CCN(S(=O)(=O)c3ccccc3)CC2)cc1,nt,i,i,nt,nt,nt
Cc1ccc2nc(/C(C#N)=C/c3ccccc3C(=O)O)[nH]c2c1,i,nt,i,i,i,i
Cc1ccc2c(c1)c1c(n2CC(O)CN2CCOCC2)CCCC1 (stereo not drawn),i,i,i,i,i,i
Nc1nnc(SCC(=O)OCC(=O)Nc2ccc(Br)cc2)s1,i,99,i,i,i,i
O=C(CN1CCN(CN2C(=O)NC3(CCCCCC3)C2=O)CC1)Nc1ccc(F)cc1,nt,i,i,nt,nt,nt
CC(C)C1Cc2c(sc3c2c(=O)n(-c2ccccc2)c2n[nH]c(=S)n32)CO1 (stereo not drawn),i,94,i,i,i,i
SMILES,HCV core dimer,ALR H2O2 inh,ZTA counter,EBNA-1 inhibitor,HCV NS3 hel inh,PfM18AAP inh
O=C(CSCc1ccc(Cl)cc1Cl)Nc1ccccc1C(=O)Nc1ccc(C(=O)O)cc1,i,97,i,i,i,i
CC(=O)NNC(=O)c1[nH]c2ccc(Br)cc2c1-c1ccccc1,nt,96.9,nt,nt,i,i
CC1CCCC(NC(=O)COC(=O)CCc2ccccc2)C1C (stereo not drawn),i,i,i,i,i,i
CCN(CC(=O)Nc1ccc(OC)cc1)C(=O)CN1C(=O)NC(C)(c2ccc3ccccc3c2)C1=O (stereo not drawn),i,i,i,i,i,i
CCN(CC)c1ccc(NC(=O)CSc2nc(C)cc(=O)[nH]2)cc1,i,99,i,i,nt,nt
CC(NS(C)(=O)=O)C(c1cccs1)N1CCN(c2ccccc2)CC1 (stereo not drawn),i,99,i,i,i,i
Cc1cc(NC(=O)CSc2c3c(nc4ccccc24)CCC3)no1,i,98,i,i,i,i
CC1Cc2cc(-c3csc(N)n3)ccc2O1 (stereo not drawn),i,nt,i,i,i,i
Cc1ccc2c(c1)c1c(n2CC(O)CN2CCC(C)CC2)CCCC1 (stereo not drawn),i,93.2,i,i,i,i
CN/N=C/c1ccc(C#N)cc1,i,99,i,i,i,i
O=C(Nc1ccncc1)c1ccc2ncsc2c1,i,98,i,i,nt,nt
COc1ccc(C(=O)N/N=C/C2CC=CCC2)cc1OC (stereo not drawn),i,93,i,i,i,i
Clc1ccc(CNc2ccc(CNc3ncn[nH]3)cc2)c(Cl)c1,i,i,i,i,i,28
CCCc1cc(=O)oc2cc(OCC(=O)N3CCN(C(=O)C4COc5ccccc5O4)CC3)ccc12 (stereo not drawn),i,i,i,i,i,i
COCc1n[nH]c(=S)n1-c1ccccc1,i,i,i,i,i,i
CC(=O)N1CCN(c2ccc(NCc3ccccc3)cc2)CC1,i,98.9,i,i,i,i
COc1ccc(Cl)cc1C(=O)NC(=S)Nc1cc(-c2nc3ccccc3[nH]2)ccc1C,47.3,nt,i,i,i,i
Cc1ccc(-c2csc(NC(=O)c3ccno3)n2)cc1,62,i,i,i,i,i
Nc1nc(SCC(=O)N2CCN(c3ccc(F)cc3)CC2)n[nH]1,nt,94,i,nt,nt,nt
Cc1c(NC(=O)c2cc(Br)ccc2Cl)cccc1-n1cnnn1,nt,i,nt,nt,nt,nt
COc1ccc(-c2nc(=S)[nH][nH]2)cc1OC,i,100,i,i,i,i
N/C(=N\N=C\c1ccc(O)cc1)c1nonc1N,i,99,i,i,i,i
CCOc1cc(/C=N/Nc2nc(N3CCCC3)nc(N3CCCC3)n2)ccc1O,i,99,i,i,i,i
Cc1ccc(N2CC(C(=O)Nc3nnc(SCC(=O)N4CCOCC4)s3)CC2=O)cc1 (stereo not drawn),i,i,i,i,i,i
Cc1ccccc1-c1nc(CS(=O)CC(=O)NC2CCCC2)c(C)o1 (stereo not drawn),i,99,i,i,i,i
SMILES,HCV core dimer,ALR H2O2 inh,ZTA counter,EBNA-1 inhibitor,HCV NS3 hel inh,PfM18AAP inh
Cc1ccccc1Nc1nnc(SCc2nc3ccccc3c(=O)[nH]2)s1,i,i,i,i,i,i
Cc1cc(C)c2sc(NC(=O)C3CC3)nc2c1,i,i,i,i,i,i
CSCCC(NS(=O)(=O)c1ccccc1)C(=O)OCc1cc(=O)oc2cc(O)ccc12 (stereo not drawn),i,i,i,i,nt,nt
Cc1cc(=O)[nH]c(SCC(=O)Nc2ccc(S(N)(=O)=O)cc2)n1,i,99,i,i,i,i
CCNCC(=O)Nc1ccc(N2CCOCC2)cc1,i,i,i,i,i,i
Cc1[nH]c(=S)[nH]c(=O)c1Cc1ccccc1,i,i,i,i,i,31
COc1cc(OC)cc(C(=O)NCC2CCCN(C(=O)c3csc(C(C)C)n3)C2)c1 (stereo not drawn),nt,i,nt,nt,i,i
CCn1c(SCC(=O)Nc2ccccc2OC)nc2ccccc2c1=O,i,i,i,i,i,i

# From PubChem
